Experimental data as given in ChEMBL document CHEMBL4270636, “5'-Chloro-2,2'-dihydroxychalcone and related flavanoids as treatments for prostate cancer” (Eur J Med Chem, 2018).
One block for each compound: values may come before it. Calls of active or inactive are those of the source. The rule behind the calls is not given here.

Columns and labels:
Androgen receptor = target: T1, Androgen receptor (Homo sapiens, UniProt P10275); test: Antagonist activity at AR in human LNCAP cells assessed as reduction in DHT-induced transcriptional activation after 24 hrs by luciferase reporter gene assay; assay type: cell-based
T1 sequence (P10275 whole entry): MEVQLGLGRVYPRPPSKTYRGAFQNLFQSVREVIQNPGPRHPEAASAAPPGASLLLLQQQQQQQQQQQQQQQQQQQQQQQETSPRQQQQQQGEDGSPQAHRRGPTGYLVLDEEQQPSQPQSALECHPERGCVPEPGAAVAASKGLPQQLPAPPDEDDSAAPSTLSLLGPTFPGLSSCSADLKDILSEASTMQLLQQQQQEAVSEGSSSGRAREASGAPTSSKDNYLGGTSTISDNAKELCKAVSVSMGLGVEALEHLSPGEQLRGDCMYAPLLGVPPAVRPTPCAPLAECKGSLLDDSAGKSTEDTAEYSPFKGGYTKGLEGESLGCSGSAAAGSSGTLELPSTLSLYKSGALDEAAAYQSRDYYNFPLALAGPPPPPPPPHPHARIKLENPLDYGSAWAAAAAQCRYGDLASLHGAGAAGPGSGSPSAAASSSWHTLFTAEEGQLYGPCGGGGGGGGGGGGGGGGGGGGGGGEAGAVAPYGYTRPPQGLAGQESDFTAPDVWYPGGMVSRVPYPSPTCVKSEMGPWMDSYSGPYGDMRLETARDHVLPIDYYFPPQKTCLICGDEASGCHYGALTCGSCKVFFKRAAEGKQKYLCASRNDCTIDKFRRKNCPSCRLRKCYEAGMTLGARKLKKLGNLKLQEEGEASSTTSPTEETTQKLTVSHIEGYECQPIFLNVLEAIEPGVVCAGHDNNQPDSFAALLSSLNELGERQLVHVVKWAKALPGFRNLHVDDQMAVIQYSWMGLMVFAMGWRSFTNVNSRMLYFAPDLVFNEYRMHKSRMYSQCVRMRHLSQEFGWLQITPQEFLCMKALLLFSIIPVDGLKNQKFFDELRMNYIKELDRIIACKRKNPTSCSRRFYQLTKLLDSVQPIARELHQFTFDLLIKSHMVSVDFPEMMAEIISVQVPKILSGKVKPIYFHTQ

LNCaP [1] = test: Antiproliferative activity against human LNCAP cells assessed as reduction in cell growth treated every 2 days for 4 days by hemocytometry; assay type: functional, cell-based
PC-3 [2] = test: Antiproliferative activity against human PC3 cells assessed as reduction in cell growth treated every 2 days for 4 days by hemocytometry; assay type: functional, cell-based
DU-145 = test: Antiproliferative activity against human DU145 cells assessed as reduction in cell growth treated every 2 days for 4 days by hemocytometry; assay type: functional, cell-based
[3] = target: T2, Androgen receptor (Homo sapiens) (UniProt P10275); test: Antagonist activity at AR in human LNCAP cells assessed as reduction in DHT-induced cell growth at 1 to 3 uM treated for every 2 days for 4 days by hemocytometry; assay type: cell-based
T2 sequence (whole entry): T1 sequence (P10275 whole entry)

[4] = target: T2, Androgen receptor (Homo sapiens); test: Antagonist activity at AR (unknown origin) expressed in human PC3 cells assessed as reduction in DHT-induced transcriptional activation at 3 to 10 uM after 24 hrs by luciferase reporter gene assay; assay type: cell-based
Procedure, shortened: (§1)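 PC-3 cells (AR-negative) co-transfected with wild-type or AR-V7 expression vector plus PSA promoter-luciferase reporter (pGL3PSAp-5.8, 0.5 ug/well); seeded 50,000/well, transfected after 24 h, treated with compounds ± 1 nM DHT for 24 h from 24 h post-transfection; lysed cells read for luciferase activity by luminometer.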

Homo sapiens = organism: Homo sapiens; test: Antiproliferative activity against human LNCaP-SF cells assessed as reduction in cell growth at 10 uM treated every 2 days for 4 days by hemocytometry; assay type: functional, cell-based
Procedure, shortened: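 LNCaP-SF castration-resistant subline cultured 4 days with compound at stated concentrations, with or without 0.1 nM DHT; growth assessed by cell counting.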

LNCaP [5] = test: Antiproliferative activity against human LNCAP cells assessed as reduction in cell growth at 10 uM treated every 2 days for 4 days by hemocytometry; assay type: functional, cell-based
[6] = tested on: Androgen receptor (Homo sapiens), P10275 [UNDEFINED MUTATION]; conditions: at 3 to 10 µM
PC-3 [7] = test: Cell cycle arrest in human PC3 cells assessed as accumulation at G2/M phase at 200 nM after 24 hrs by propidium iodide staining based flow cytometry; assay type: functional
KB = test: Antiproliferative activity against human KB cells assessed as reduction in cell growth after 72 hrs by sulforhodamine B assay
[8] = Antiproliferative activity against human DU145/TxR/CxR cells assessed as reduction in cell growth treated every 2 days for 4 days by hemocytometry; assay type: functional, cell-based; conditions: DU-145
PC-3 [9] = test: Antitumor activity against human PC3 cells xenografted in C.B-17 SCID mouse assessed as tumor growth inhibition at 30 mg/kg, ip administered every 4 days measured during compound dosing; assay type: functional, organism-based
Procedure, shortened: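 Male C.B-17 scid mice (purchased at 7 weeks) given 2.0×10⁶ PC-3 cells in 50% matrigel subcutaneously on dorsal side at 8 weeks; at ~50 mm³ tumor, randomized into groups of 5, dosing from second day at 30 mg/kg i.p. every 4 days; tumor volume and body weight followed; mean ± SD.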

A549 [10] = test: Cell cycle arrest in human A549 cells assessed as accumulation at Sub-G1 phase at 3 times IC50 after 24 to 48 hrs by propidium iodide staining based flow cytometry; assay type: functional
[11] = Antiproliferative activity against human PC3-TxR cells assessed as reduction in cell growth treated every 2 days for 4 days by hemocytometry; assay type: functional, cell-based
[12] = Antiproliferative activity against human KBVIN cells assessed as reduction in cell growth after 72 hrs by sulforhodamine B assay; assay type: functional, cell-based
[13] = Antiproliferative activity against human PC3/TxR/CxR cells assessed as reduction in cell growth treated every 2 days for 4 days by hemocytometry; assay type: functional, cell-based
A549 [14] = test: Antiproliferative activity against human A549 cells assessed as reduction in cell growth after 72 hrs by sulforhodamine B assay; conditions: A549, 72 h
MDA-MB-231 = test: Antiproliferative activity against human MDA-MB-231 cells assessed as reduction in cell growth after 72 hrs by sulforhodamine B assay; assay type: functional, cell-based; conditions: MDA-MB-231, 72 h
MCF7 = test: Antiproliferative activity against human MCF7 cells assessed as reduction in cell growth after 72 hrs by sulforhodamine B assay; conditions: MCF7, 72 h
PC-3 [15] = test: Cell cycle arrest in human PC3 cells assessed as accumulation at Sub-G1 phase at 2 times IC50 after 24 to 48 hrs by propidium iodide staining based flow cytometry; assay type: functional
A549 [16] = test: Cell cycle arrest in human A549 cells assessed as accumulation at G2/M phase at 3 times IC50 after 24 to 48 hrs by propidium iodide staining based flow cytometry; assay type: functional
[17] = Antiproliferative activity against human DU145-TxR cells assessed as reduction in cell growth treated every 2 days for 4 days by hemocytometry; assay type: functional, cell-based
[18] = tested on: Androgen receptor (Homo sapiens), P10275 [UNDEFINED MUTATION]; test: Antagonist activity at AR V7 mutant (unknown origin) expressed in human PC3 cells assessed as reduction in DHT-induced transcriptional activation after 24 hrs by luciferase reporter gene assay; assay type: cell-based; procedure, shortened: as §1

Compound: O=C1CC(c2ccccc2O)Oc2cc(O)ccc21 (stereo unspecified)
IC50 (Androgen receptor): > 10000 nM

Compound: O=C(/C=C/c1ccccc1O)c1cc(Br)cc(Br)c1O
IC50 (Androgen receptor): 2870 nM

Compound: O=C(/C=C/c1ccccc1O)c1cc(I)ccc1O
IC50 (Androgen receptor): 1640 nM

Compound: CCOc1ccccc1/C=C/C(=O)c1cc(Br)ccc1O
IC50 (Androgen receptor): 5270 nM

Compound: O=C(/C=C/c1ccc(O)cc1)c1cc(Cl)ccc1O
IC50 (Androgen receptor): 5920 nM

Compound: O=C1CC(c2ccccc2O)Oc2ccc(O)cc21 (stereo unspecified)
IC50 (Androgen receptor): 2730 nM

Compound: O=C(/C=C/c1ccccc1)c1cc(Cl)ccc1O
IC50 (Androgen receptor): 1510 nM

Compound: COc1ccc(/C=C\c2cc(OC)c(OC)c(OC)c2)cc1O
Activity (PC-3 [7]): Active

Compound: CNC(=O)c1ccc(N2C(=S)N(c3ccc(C#N)c(C(F)(F)F)c3)C(=O)C2(C)C)cc1F
Activity (LNCaP [5]): inactive

Compound: O=C1CC(c2ccccc2O)Oc2ccc(I)cc21 (stereo unspecified)
IC50 (Androgen receptor): 4260 nM

Second part, led by results:

IC50 (Androgen receptor): > 10000 nM
Compound: COc1ccccc1/C=C/C(=O)c1cc(Cl)ccc1O

IC50 (Androgen receptor): < 1000 nM | IC50 (LNCaP [1]): 7.25 µM | IC50 (PC-3 [2]): 7330 nM | IC50 (DU-145): > 10 µM
Compound: COc1ccc(O)c(C(=O)/C=C/c2ccccc2OC)c1

IC50 (Androgen receptor): < 1000 nM | Activity [3]: Active | IC50 (LNCaP [1]): 5.45 µM | inhibition [4]: Active | IC50 (PC-3 [2]): 2560 nM | inhibition [6]: inactive | IC50 (DU-145): 4.11 µM
Compound: O=C1CC(c2ccccc2O)Oc2ccccc21 (stereo unspecified) [2'-HYDROXY-FLAVANONE]
Activity (Homo sapiens): Active | Activity (LNCaP [5]): Active

IC50 (Androgen receptor): < 1000 nM | IC50 (LNCaP [1]): > 10 µM
Compound: O=c1cc(-c2ccccc2O)oc2ccccc12

IC50 (Androgen receptor): > 10000 nM
Compound: COc1ccc2c(c1)C(=O)CC(c1ccccc1OC)O2 (stereo unspecified)

IC50 (Androgen receptor): 6190 nM
Compound: COc1ccc2oc(-c3ccccc3OC)cc(=O)c2c1

IC50 (Androgen receptor): 1720 nM
Compound: COc1ccccc1/C=C/C(=O)c1cc(I)ccc1O

IC50 (Androgen receptor): < 1000 nM | Activity [3]: Active | IC50 (LNCaP [1]): 4.96 µM | IC50 (KB): 16.2 µM | inhibition [4]: Active | IC50 (A549 [14]): 8.5 µM | IC50 (MDA-MB-231): 9.7 µM | IC50 (MCF7): 14.1 µM | IC50 (PC-3 [2]): 1840 nM | IC50 (DU-145): 6.13 µM | inhibition [18]: Dose-dependent effect
Compound: COc1ccccc1/C=C/C(=O)c1cc(Br)ccc1O
IC50 [8]: 5.16 µM | TGI (PC-3 [9]): inactive | Activity (A549 [10]): inactive | IC50 [11]: 3.76 µM | IC50 [12]: 11.1 µM | IC50 [13]: 3.73 µM | Activity (Homo sapiens): Active | Activity (LNCaP [5]): Active | Activity (PC-3 [15]): Active | Activity (A549 [16]): Active | IC50 [17]: 4.47 µM
